Assay outcomes (PubChem)
Calb FLC: C. albicans growth modulation with fluconazole; C. albicans CaCi-2 (fluconazole-resistant clinical isolate) + fluconazole, Alamar Blue growth, 48 h; growth inhibition, % (no concentration beside the values); actives 0.57% (n = 300,000); AID 1979;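 active = growth inhibition above about 58% in most replicates, limit read from the data, passing the limit was not always enough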;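 note: all wells also contain fluconazole at 8 µg/ml as a sub-toxic cotreatment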
Beta cell apopt: blocks beta cell apoptosis | INS-1E cytokine-induced death, ATP luminescence, 48 h; percent of positive-control rescue, neutral wells zero | protection from apoptosis, % (concentration not given with the values) | actives 0.8% (n = 300,000);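 active = Every replicate reaches about 75%, or at least half do and their mean reaches it too, limit read from the data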;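 note: higher means more ATP so stronger rescue from cytokine killing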
Mdm2 MdmX PPI: inhibitors of human Mdm2/MdmX interaction; O15151+Q00987; SaOS-2 split-luciferase Mdm2/MdmX complementation, luminescence; inhibition, % at 8 µM; AID 485346; actives 3% (n = 330,000);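 active = inhibition of at least 50% at 8 µM in the primary screen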
CSC inhib: blocks cancer stem cells | cancer stem cell-like cells viability, luminescence | inhibition, % at 7.5 µM | actives 1.1% (n = 300,000) | AID 2717; in the data active = inhibition above about 75%; tested in HMLE shEcad cells
T cruzi repl: T. cruzi replication inhibition; T. cruzi beta-gal in NIH3T3, luminescence, 90 h; inhibition, % (no concentration beside the values); actives 1.4% (n = 300,000); AID 1885;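 active = mean inhibition across valid replicates above about 55%, limit read from the data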;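 note: signal also drops with host cell toxicity which is not excluded here; higher percent means less beta-gal luminescence so fewer parasites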
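System – NIH/3T3 host cells with β-galactosidase reporter T. cruzi · Doses – single 50 nL compound addition per well in DMSO · Reagent – 5000 T. cruzi trypomastigotes/well · Medium – Low-serum DMEM with 2% FBS · Timing – ≥90 h infection period, 3 h prior cell attachment · Evaluation – parasite load inhibition, % · Technique – GalScreen luminescence, 60 min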
NLRP3 yeast inh: NALP3 inhibition in yeast; Yeast reconstituted NLRP3/ASC/caspase-1, beta-gal luminescence, 24 h; inhibition, % at 10 µM; actives 0.39% (n = 330,000); AID 2825;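 active = inhibition of 50% or more; inactive = inhibition below 50%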
Mdm2-MdmX conf: human Mdm2/MdmX binding inhibition, confirmed. shares compounds with Mdm2 MdmX PPI. luminescent assay. inhibition, % at 8 µM. actives 55% (n = 10,000). AID 489028; in the data active = inhibition above about 40%
Full FLuc ctr: full-length luciferase inhibition in Mdm2/MdmX counter-screen. shares compounds with Mdm2 MdmX PPI. SaOS-2 full-length luciferase counterscreen, luminescence. inhibition, % at 8 µM. actives 77% (n = 6,200). AID 504607;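 active = mean inhibition at 8 µM reaching about 37%, which flags the compound as non-specific, limit read from the data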;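 note: p53-null SaOS-2 cells with luciferase driven by a doxycycline-inducible promoter; compound on cells about two nights before reading with doxycycline added after day one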
Each line names hits and unclear results; the compound was inactive in the other large screens (follow-up assays come after a bar, where shown). This is a sample that favours compounds with a hit; in the whole collection about 5.3% have one here.

CC(=O)c1nn(-c2cccc(Br)c2)cc1C(=O)c1ccc(Br)cc1	Mdm2 MdmX PPI 55.6 | Mdm2-MdmX conf inactive
CCc1nnc(NC(=O)CSc2nc(-c3ccccc3)nc3ccccc23)s1	Mdm2 MdmX PPI 78.4 | Mdm2-MdmX conf 50.2 | Full FLuc ctr 90.5
CN1CCN(NC(=O)c2cc(Br)ccc2Cl)CC1	none
C=CCC[C@@H](Cc1ccc(F)cc1)C(=O)OC[C@H](Cc1c[nH]c2ccccc12)NC(=O)[C@H](CC=C)CC(=O)N(CCO)Cc1ccccc1	Mdm2 MdmX PPI 88.3 (no result: Calb FLC, Beta cell apopt, CSC inhib, T cruzi repl) | Mdm2-MdmX conf inactive | Full FLuc ctr 74.2
CCOC(=O)Cn1c(S(=O)(=O)Cc2ccccc2Cl)nc(-c2ccccc2)c1-c1ccccc1	none
COc1cc2[nH]c3c(N4CCN(c5ccc(Cl)cc5)CC4)ncnc3c2cc1OC	Mdm2 MdmX PPI 53 | Mdm2-MdmX conf inactive
C=CCOc1c(CNC2CCCC2)cc(Cl)cc1OC	none
O=C(Nc1ccc(F)cc1)c1ccc2[nH]c(=O)c(=O)[nH]c2c1	none (no result: Calb FLC)
O=S(=O)(Nc1ccccn1)c1ccc(-n2cccn2)cc1	none
C/C(=N\NC(=O)c1ccccc1OCc1ccc(F)cc1)c1ccccn1	Beta cell apopt 94.0, Mdm2 MdmX PPI 93.0 (no result: Calb FLC, T cruzi repl) | Mdm2-MdmX conf 52.8 | Full FLuc ctr 44.8
COC(=O)C1C(=O)c2c([nH]c(C(=O)OC3CCCC3)c2C)CC1C (centres undefined)	none
Cc1cc(NC(=O)CSc2nc(-c3ccco3)cc(C(F)(F)F)n2)no1	Mdm2 MdmX PPI 65.0 | Mdm2-MdmX conf 52.8 | Full FLuc ctr 76.7
CCOC(=O)Nc1ccc(C(=O)/C=C/c2ccccc2)cc1	none
COc1ccc(/C(N)=N/OC(=O)CC2CCCCC2)cc1OC	Mdm2 MdmX PPI 67.1 | Mdm2-MdmX conf inactive
Cc1cc(C)cc(NC(=O)C2CCN(S(=O)(=O)c3ccc4c(c3)NC(=O)C(C)S4)CC2)c1 (centres undefined)	none
O=c1oc2ccccc2cc1-c1cn2ccccc2n1	Mdm2 MdmX PPI 76 | Mdm2-MdmX conf 62 | Full FLuc ctr 72
Cn1nc(-c2ccc(N3CCOCC3)c(NS(=O)(=O)c3ccccc3)c2)c2ccccc2c1=O	Mdm2 MdmX PPI 65 | Mdm2-MdmX conf inactive
CCN(CC)S(=O)(=O)c1ccc(N2CCOCC2)c(NS(=O)(=O)c2ccc(C)cc2)c1	none
C1CCCCCC(NCCN2CCNCC2)CCCCC1	Mdm2 MdmX PPI 97 | Mdm2-MdmX conf 93 | Full FLuc ctr inactive
O=C(Nc1nc2ccc(S(=O)(=O)N3CCCCC3)cc2s1)c1cccnc1	none (no result: T cruzi repl)
COc1ccc(Nc2oc(COc3ccccc3OC)nc2C#N)cc1	Mdm2 MdmX PPI 68.5 | Mdm2-MdmX conf 63.8 | Full FLuc ctr 71.7
c1ccc(-c2nc(N3CCCCCC3)c3ccccc3n2)nc1	Beta cell apopt 123, Mdm2 MdmX PPI 84, T cruzi repl 63 | Mdm2-MdmX conf 86 | Full FLuc ctr inactive
CC1CCN(c2nc(CN3CCCCC3)nc3scc(-c4ccccc4)c23)CC1	Mdm2 MdmX PPI 56.8 | Mdm2-MdmX conf inactive
COc1cc(C(=S)N2CCOCC2)cc(OC)c1OC(=O)c1ccc(F)cc1	none
CC(=O)n1cc(N(C(=O)CCl)c2ccc([N+](=O)[O-])cc2)c2ccccc21	Mdm2 MdmX PPI 98 | Mdm2-MdmX conf 80 | Full FLuc ctr 42
COc1ccc(-n2nc3c(N4CCC(C(=O)NC5CCCCC5)CC4)nnc(C)c3c2C)cc1	Mdm2 MdmX PPI 97 | Mdm2-MdmX conf inactive | Full FLuc ctr 76
CC[C@@]1(C(=O)OC)N[C@H](CN(C)S(=O)(=O)c2ccc(-c3ccccc3)cc2)[C@@H]2C(=O)N(Cc3ccccc3)C(=O)[C@@H]21	Mdm2 MdmX PPI 91 (no result: Calb FLC, Beta cell apopt, CSC inhib, T cruzi repl) | Mdm2-MdmX conf 87 | Full FLuc ctr 46
Cc1ccc(NC(=O)c2ccc(NCCCN3CCC(C)CC3)c([N+](=O)[O-])c2)cc1F	Mdm2 MdmX PPI 60 | Mdm2-MdmX conf 55 | Full FLuc ctr 47
CCOC(=O)N1CCN(C(=O)CCN2C(=O)/C(=C\c3cccc(OC)c3)SC2=S)CC1	Mdm2 MdmX PPI 60 (no result: CSC inhib) | Mdm2-MdmX conf inactive | Full FLuc ctr 46
CSc1nc2nccc(/C=C\c3ccccc3)n2n1	Mdm2 MdmX PPI 75.2 | Mdm2-MdmX conf 66.2 | Full FLuc ctr inactive
COc1ccc2cc3c(N)nn(C(=O)c4cccc(F)c4)c3nc2c1	Mdm2 MdmX PPI 71.3 | Mdm2-MdmX conf 81.4 | Full FLuc ctr 43.4
C/C(=N\NC(=O)C(c1ccccc1)c1ccccc1)c1ccc(O)cc1	none
COc1ccc(S(=O)(=O)Nc2cccc(S(=O)(=O)N3CCCCCC3)c2)cc1	none (no result: Mdm2 MdmX PPI, NLRP3 yeast inh)
C=CCNC(=S)NNC(=O)c1cccn(Cc2ccc(Cl)cc2Cl)c1=O	none
O=C(Cc1ccccc1)N/N=C/c1ccccn1	none
NC(=O)C(C(=O)/C=C/c1ccc(Cl)cc1)=C1SCCS1	Mdm2 MdmX PPI 91.9 | Mdm2-MdmX conf 82.2 | Full FLuc ctr 49.0
CCc1ccc2[nH]c(=O)c(C(c3nnnn3Cc3ccccc3)N3CCOCC3)cc2c1 (centres undefined)	none
O=C(NCCC1=CCCCC1)C1CCN(S(=O)(=O)c2ccc(Br)s2)CC1	none (no result: Beta cell apopt, CSC inhib)
O=C1Nc2ccccc2O/C1=C\c1c(F)cccc1Cl	Mdm2 MdmX PPI 60 | Mdm2-MdmX conf 42 | Full FLuc ctr 60
C(=C\c1ccccc1)/C=N/Nc1nc2ccccc2s1	none
COc1ccc(OC)c2c1C(=O)C(Cl)=C(Cl)C2=O	Beta cell apopt 114, Mdm2 MdmX PPI 96, CSC inhib 96 | Mdm2-MdmX conf 100 | Full FLuc ctr inactive
O=C(Oc1c(CN2CCOCC2)cc(Cl)c2cccnc12)c1ccc(F)cc1	Calb FLC 96, Beta cell apopt 83, Mdm2 MdmX PPI 52, T cruzi repl 56 | Mdm2-MdmX conf 49 | Full FLuc ctr 42
CCCCCCCCCCn1ccc(=N)cc1	Calb FLC 108.0, Beta cell apopt 116.4, Mdm2 MdmX PPI 85.2, T cruzi repl 76.6 | Mdm2-MdmX conf 90.2 | Full FLuc ctr 51.4
